Reference: ChEMBL document CHEMBL3856286, “Halogenated naphthochalcones and structurally related naphthopyrazolines with antitumor activity” (Bioorg Med Chem Lett, 2016)
Calls of active or inactive are those of the source. The rule behind the calls is not given here.

Assays:
[1] = (§1) Growth inhibition of human HT-29 cells after 72 hrs by MTT assay; assay type: functional, cell-based; conditions: HT-29, 72 h
HT-29 = assay: as §1; assay type: functional, cell-based
[2] = (§2) Growth inhibition of human HCT116 cells after 72 hrs by MTT assay; assay type: functional, cell-based; conditions: HCT-116, 72 h
HCT-116 = assay: as §2; assay type: functional, cell-based
[3] = (§3) Growth inhibition of human 518A2 cells after 72 hrs by MTT assay; assay type: functional, cell-based; conditions: 518A2, 72 h
518A2 [4] = assay: as §3; assay type: functional, cell-based
[5] = (§4) Growth inhibition of human MCF7/Topo cells after 72 hrs by MTT assay; assay type: functional, cell-based
MCF7/Topo = assay: as §4; assay type: functional, cell-based
[6] = (§5) Growth inhibition of human PANC1 cells after 72 hrs by MTT assay; assay type: functional, cell-based; conditions: PANC-1, 72 h
PANC-1 = assay: as §5; assay type: functional, cell-based
[7] = (§6) Growth inhibition of human KB-V1/Vbl cells after 72 hrs by MTT assay; assay type: functional
KB-V1/Vbl = assay: as §6; assay type: functional
[8] = Cell cycle arrest in human HT-29 cells assessed as accumulation in G2/M phase at 15 uM after 24 hrs by propidium iodide staining based flow cytometry; assay type: functional
Summary of the method: (§7)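 HT-29 colon carcinoma cells treated 24 h with 15 µM compound or DMSO (control); propidium iodide staining, flow cytometry for cell-cycle phase distribution and sub-G1 fraction. Means ± SD of three independent experiments.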

[9] = Cell cycle arrest in human HT-29 cells assessed as decrease in G1 phase at 15 uM after 24 hrs by propidium iodide staining based flow cytometry; assay type: functional; summary of the method: as §7
[10] = target: T1, Broad substrate specificity ATP-binding cassette transporter ABCG2 (Homo sapiens, UniProt Q9UNQ0); assay: Inhibition of BCRP in human MCF7/Topo cells assessed as mitoxantrone accumulation preincubated for 10 mins followed by mitoxantrone addition measured after 30 mins by fluorescence assay; assay type: cell-based
T1 sequence (Q9UNQ0 whole entry): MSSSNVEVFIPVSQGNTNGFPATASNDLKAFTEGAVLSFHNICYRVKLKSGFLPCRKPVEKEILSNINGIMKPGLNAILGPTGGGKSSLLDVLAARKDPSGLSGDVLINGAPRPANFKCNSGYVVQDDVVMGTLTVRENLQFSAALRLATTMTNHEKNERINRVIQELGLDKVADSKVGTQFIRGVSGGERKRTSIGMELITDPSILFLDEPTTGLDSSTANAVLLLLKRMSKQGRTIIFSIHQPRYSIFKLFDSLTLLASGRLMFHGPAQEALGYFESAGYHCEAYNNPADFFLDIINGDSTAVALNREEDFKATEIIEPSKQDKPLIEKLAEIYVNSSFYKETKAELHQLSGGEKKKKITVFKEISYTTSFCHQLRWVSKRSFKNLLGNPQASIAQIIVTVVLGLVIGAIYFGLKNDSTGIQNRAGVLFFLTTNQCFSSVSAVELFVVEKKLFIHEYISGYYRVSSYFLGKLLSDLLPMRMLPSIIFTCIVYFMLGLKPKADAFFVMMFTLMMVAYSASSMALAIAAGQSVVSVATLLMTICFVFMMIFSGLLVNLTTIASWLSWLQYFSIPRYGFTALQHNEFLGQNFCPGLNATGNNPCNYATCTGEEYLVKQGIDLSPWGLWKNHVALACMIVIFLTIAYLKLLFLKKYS
Summary of the method: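 MCF-7/Topo breast cancer cells (BCRP-overexpressing) exposed to compounds at 0–100 µM, or fumitremorgin C 0.1–100 µM as reference inhibitor, for 30 min with mitoxantrone as fluorescent BCRP substrate. Mitoxantrone fluorescence taken as measure of inhibition; IC50 from dose–response curves; mean ± SD of three independent experiments.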

[11] = target: ATP-dependent translocase ABCB1 (Homo sapiens, UniProt P08183); assay: Inhibition of P-gp in human KB-V1/Vbl cells assessed as calcein-AM accumulation preincubated for 15 mins followed by calcein-AM addition measured after 15 mins by fluorescence assay; assay type: cell-based
Chain of ATP-dependent translocase ABCB1 (P08183 whole entry, the tested form may be a part): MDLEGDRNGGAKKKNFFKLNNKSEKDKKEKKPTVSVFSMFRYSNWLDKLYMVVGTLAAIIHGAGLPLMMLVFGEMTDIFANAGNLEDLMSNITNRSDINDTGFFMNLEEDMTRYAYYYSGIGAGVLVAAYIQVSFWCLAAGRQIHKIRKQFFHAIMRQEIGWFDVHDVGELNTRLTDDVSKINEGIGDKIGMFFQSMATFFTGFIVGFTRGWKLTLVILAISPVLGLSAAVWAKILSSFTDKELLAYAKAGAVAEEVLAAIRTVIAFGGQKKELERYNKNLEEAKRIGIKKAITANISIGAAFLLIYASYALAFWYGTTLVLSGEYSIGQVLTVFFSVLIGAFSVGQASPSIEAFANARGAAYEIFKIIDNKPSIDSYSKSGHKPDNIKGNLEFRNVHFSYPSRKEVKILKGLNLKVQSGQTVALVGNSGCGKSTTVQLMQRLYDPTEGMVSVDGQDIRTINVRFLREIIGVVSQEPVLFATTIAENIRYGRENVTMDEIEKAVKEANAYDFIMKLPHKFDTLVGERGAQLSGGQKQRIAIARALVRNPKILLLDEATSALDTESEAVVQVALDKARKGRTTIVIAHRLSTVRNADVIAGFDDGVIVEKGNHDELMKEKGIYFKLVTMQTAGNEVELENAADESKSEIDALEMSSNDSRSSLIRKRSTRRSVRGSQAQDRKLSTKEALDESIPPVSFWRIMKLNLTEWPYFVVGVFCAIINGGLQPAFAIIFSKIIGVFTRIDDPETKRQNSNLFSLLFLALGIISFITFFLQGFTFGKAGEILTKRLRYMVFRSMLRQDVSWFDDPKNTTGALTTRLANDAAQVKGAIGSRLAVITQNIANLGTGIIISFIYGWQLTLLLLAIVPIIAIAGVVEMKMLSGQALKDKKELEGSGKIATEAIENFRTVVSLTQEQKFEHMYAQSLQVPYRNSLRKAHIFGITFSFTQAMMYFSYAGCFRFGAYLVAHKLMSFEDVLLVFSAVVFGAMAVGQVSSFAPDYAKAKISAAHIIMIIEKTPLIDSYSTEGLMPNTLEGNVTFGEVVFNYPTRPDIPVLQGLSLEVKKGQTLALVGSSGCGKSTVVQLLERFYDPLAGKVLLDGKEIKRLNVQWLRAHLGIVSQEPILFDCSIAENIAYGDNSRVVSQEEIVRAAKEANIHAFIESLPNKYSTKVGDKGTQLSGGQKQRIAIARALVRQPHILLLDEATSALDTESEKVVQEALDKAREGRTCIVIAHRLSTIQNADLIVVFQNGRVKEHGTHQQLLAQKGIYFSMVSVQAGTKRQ

518A2 [12] = assay: Induction of apoptosis in human 518A2 cells assessed as DNA fragmentation at 25 uM after 24 hrs by TUNEL based flow cytometry; assay type: functional, cell-based
Summary of the method: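 518A2 melanoma cells treated 24 h; DNA fragmentation detected by TUNEL labelling and quantified by flow cytometry against untreated controls.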

518A2 [13] = assay: Induction of apoptosis in human 518A2 cells assessed as DNA ladder formation at 50 uM after 24 hrs by ethidium bromide staining based agarose gel electrophoresis; assay type: functional, cell-based
Sus scrofa = species on record: Sus scrofa; assay: Inhibition of pig brain tubulin polymerization at 5 uM measured every 20 sec for 2 hrs by turbidimetric method
518A2 [14] = assay: Inhibition of tubulin polymerization in human 518A2 cells assessed as increase in detergent soluble tubulin heterodimers at 5 to 50 uM after 4 hrs by Western blot analysis; assay type: cell-based
Summary of the method: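 518A2 melanoma cells treated 4 h with a range of concentrations; detergent-insoluble (polymeric tubulin) lysate fraction separated by centrifugation, run on SDS–PAGE, immunoblotted for alpha-tubulin (55 kDa); densitometry from at least two independent experiments (mean ± SD).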

518A2 [15] = assay: Binding affinity to tubulin in human 518A2 cells assessed as effect on F-actin cytoskeleton by measuring increase in stress fibres at 10 uM after 24 hrs by phalloidin 488/DAPI staining based fluorescence microscopic analysis; assay type: cell-based
Summary of the method: (§8)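 518A2 melanoma cells treated 24 h at 10 µM or 5 µM; F-actin fluorescently stained and cytoskeletal organisation, including stress-fibre formation, compared with untreated controls by fluorescence microscopy.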

P-gp (ABCB1) = P-gp (ABCB1) (Homo sapiens, UniProt P08183); assay: Potency index, ratio of verapamil IC50 to compound IC50 for P-gp in human KB-V1/Vbl cells; assay type: cell-based; conditions: read-out: Ratio IC50
Chain of P-gp (ABCB1) (P08183 whole entry): as the sequence (P08183 whole entry, the tested form may be a part) above

518A2 [16] = assay: Binding affinity to tubulin in human 518A2 cells assessed as effect on F-actin cytoskeleton by measuring increase in stress fibres at 5 uM after 24 hrs by phalloidin 488/DAPI staining based fluorescence microscopic analysis; assay type: cell-based; summary of the method: as §8

SMILES	IC50 [1] [µM]	growth inhibition (GI) (HT-29)	IC50 [2] [µM]	growth inhibition (GI) (HCT-116)	IC50 [3] [µM]	growth inhibition (GI) (518A2 [4])	IC50 [5] [µM]	growth inhibition (GI) (MCF7/Topo)	IC50 [6] [µM]	growth inhibition (GI) (PANC-1)	IC50 [7] [µM]	growth inhibition (GI) (KB-V1/Vbl)	Activity [8]	Activity [9]	IC50 [10] [µM]	IC50 [11] [µM]	inhibition (Sus scrofa)	inhibition (518A2 [14])	selectivity ratio (P-gp (ABCB1))	also measured
COc1cc(/C=C/C(=O)c2ccc3ccccc3c2)cc(Cl)c1OC	23.9	Dose-dependent effect	12.9	Dose-dependent effect	16.4	Dose-dependent effect	1.5	Dose-dependent effect	10.3	Dose-dependent effect	13.1	Dose-dependent effect	Active	Active	8.7	> 500	Active	Active		Activity (518A2 [12]): Active; Activity (518A2 [13]): Active; Activity (518A2 [15]): Active
COc1cc(/C=C/C(=O)c2ccc3ccccc3c2)cc(I)c1OC	13.3	Dose-dependent effect	14.4	Dose-dependent effect	18.1	Dose-dependent effect	1.3	Dose-dependent effect	10.4	Dose-dependent effect	16.5	Dose-dependent effect	Active	Active	7.8	> 500	Active	Active		
COc1cc(/C=C/C(=O)c2ccc3ccccc3c2)cc(OC)c1OC	28.1	Dose-dependent effect	13.7	Dose-dependent effect	22.9	Dose-dependent effect	5.6	Dose-dependent effect	13.3	Dose-dependent effect	13.9	Dose-dependent effect	Active	Active	2.4	13			4 to 5	Activity (518A2 [12]): Active; Activity (518A2 [13]): Active; Activity (518A2 [15]): Active
COc1ccc2c3c([nH]c2c1)[C@H](C=C(C)C)N1C(=O)[C@@H]2CCCN2C(=O)[C@@H]1C3 [FUMITREMORGIN]															0.96					
COc1cc(C2CC(c3ccc4ccccc4c3)=NN2C(C)=O)cc(I)c1OC (configuration not stated)	2.3	Dose-dependent effect	1.6	Dose-dependent effect	3.8	Dose-dependent effect	2.5	Dose-dependent effect	1.1	Dose-dependent effect	1.9	Dose-dependent effect	Active	Active	7.1	16.3	Active	Active	4 to 5	
COc1cc(C2CC(c3ccc4ccccc4c3)=NN2C(C)=O)cc(Br)c1OC (configuration not stated)	2.5	Dose-dependent effect	2.7	Dose-dependent effect	3.8	Dose-dependent effect	2.6	Dose-dependent effect	1.5	Dose-dependent effect	2.2	Dose-dependent effect	Active	Active	8.9	12.6			4 to 5	
COc1cc(C2CC(c3ccc4ccccc4c3)=NN2C(C)=O)cc(Cl)c1OC (configuration not stated)	3.5	Dose-dependent effect	3.8	Dose-dependent effect	4.6	Dose-dependent effect	2.1	Dose-dependent effect	3.1	Dose-dependent effect	4.7	Dose-dependent effect	Active	Active	7.4	12.1	Active	Active	4 to 5	Activity (518A2 [16]): Active
COc1cc(/C=C/C(=O)c2ccc3ccccc3c2)cc(Br)c1OC	22.8	Dose-dependent effect	11.2	Dose-dependent effect	20.2	Dose-dependent effect	2.3	Dose-dependent effect	9.3	Dose-dependent effect	10.5	Dose-dependent effect	Active	Active	4.9	> 500				
